# Data: publication PMC4201343 (ACS Chemical Biology, 2014)
# Where a name gives a salt, the structure may show the parent alone. Read-outs that look alike come from different tables or passages of the source.
# Key:
# E. coli SSB = E. coli SSB (Escherichia coli, UniProt P0AGE0); assay: FP-based binding assay with SSB in place of NS3h; settings: for inhibition at 100 µM: read-out: SSB (% I): percent inhibition of SSB binding to Cy5-dT15; for SSB (% I): percent inhibition of SSB binding to Cy5-dT15: 100 μM of each compound; for SSB binding inhibition relative to NS3h binding inhibition: 100 μM
# Sequence of E. coli SSB (P0AGE0 2-178 limits assumed): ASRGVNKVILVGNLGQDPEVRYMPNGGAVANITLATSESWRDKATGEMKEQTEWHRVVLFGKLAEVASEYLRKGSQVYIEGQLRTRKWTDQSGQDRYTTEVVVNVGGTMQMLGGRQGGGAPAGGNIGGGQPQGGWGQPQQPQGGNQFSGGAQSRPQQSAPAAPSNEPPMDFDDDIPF
# Procedure, shortened: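 Fluorescence polarisation assay with E. coli SSB in place of NS3h, using Cy5-dT15 (or Cy5-rU15 for titrations). Screen compounds were pin-transferred to 100 μM final, 1% DMSO. Excitation 635 nm, emission 667 nm; G-factor from probe-only wells. Percent inhibition was normalised to DMSO and to unlabeled dT20 or 100 μM primuline controls.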
# HCV NS3h = molecular target: T1, HCV NS3h (Hepatitis C virus genotype 1b, UniProt Q9WMX2); assay: FP-based binding assay, NS3h displacement from Cy5-dT15 DNA; design: species or system hepatitis C virus genotype 1b (con1); settings: for NS3h (% I): percent inhibition of NS3h binding to Cy5-dT15: 100 μM of each compound; for inhibition at 100 µM: read-out: NS3h (% I): percent inhibition of NS3h binding to Cy5-dT15, 100 μM of each compound; for ability to inhibit HCV helicase binding to DNA (in words): compared with ebselen
# T1 sequence (Q9WMX2 1190-1657 limits assumed): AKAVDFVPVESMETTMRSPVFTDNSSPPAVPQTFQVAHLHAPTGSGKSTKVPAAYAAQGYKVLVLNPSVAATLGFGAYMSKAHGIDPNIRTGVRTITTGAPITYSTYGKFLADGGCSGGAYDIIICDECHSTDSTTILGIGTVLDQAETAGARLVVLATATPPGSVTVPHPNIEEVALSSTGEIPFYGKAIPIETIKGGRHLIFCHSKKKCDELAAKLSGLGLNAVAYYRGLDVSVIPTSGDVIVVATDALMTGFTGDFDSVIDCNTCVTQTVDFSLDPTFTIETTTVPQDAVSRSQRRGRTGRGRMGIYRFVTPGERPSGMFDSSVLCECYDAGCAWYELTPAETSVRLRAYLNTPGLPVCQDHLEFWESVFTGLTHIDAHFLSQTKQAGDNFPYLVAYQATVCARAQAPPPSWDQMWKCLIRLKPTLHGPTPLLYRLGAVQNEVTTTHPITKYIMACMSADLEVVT
# Procedure, shortened: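 Fluorescence polarization with Cy5-dT15 and NS3h: excitation 635 nm; parallel and perpendicular emission read at 667 nm; G-factor taken from probe-only wells. % inhibition normalized to DMSO-only (negative) and 200 nM dT20 or 100 μM primuline (positive) controls. Single-point tests at 100 μM. IC50 is the concentration displacing 50% of NS3h from DNA. Reversibility: 10 μM NS3h preincubated 1 h with test compound, then diluted 100–100 000-fold into Cy5-dT15 and compared with untreated controls.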
# [1] = tested on: HCV genotype 2a isolate (JFH1); settings: 20 μM of each compound; ref Gastaminza et al.[9]; cited from earlier work
# [2] = tested on: HCV Con1/1b Rluc subgenomic replicon in Huh-7.5 cells; assay: HCV subgenomic replicon assay; format: cell-based, hepatitis C virus genotype 1b; settings: for antiviral potency relative to ebsulfur/ebselen (times more potent): replicon; for therapeutic index (CC50/EC50): replicon EC50 and Huh7.5 CC50
# Procedure, shortened: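 Huh-7.5 cells carrying a stable genotype 1b Con1 Renilla luciferase subgenomic replicon (kept in 0.25 mg/mL Geneticin) were seeded at 10 × 10^3 per well. Two-fold compound series, 0.5% final DMSO, 3 days at 37 °C, 5% CO2. Washed cells were lysed and Renilla luminescence read. EC50 is the concentration halving Rluc; CC50 comes from a parallel CellTiter-Glo viability run; three independent titrations.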
# NS3h_1b(con1) [3] = molecular target: T2, NS3h_1b(con1) (Hepatitis C virus genotype 1b, con1 …, UniProt Q9WMX2 1190-1657); assay: fluorescence polarization
# SSB = SSB (Escherichia coli, UniProt P0AGE0 1-178); assay: fluorescence polarization
# Sequence of SSB (P0AGE0 whole entry): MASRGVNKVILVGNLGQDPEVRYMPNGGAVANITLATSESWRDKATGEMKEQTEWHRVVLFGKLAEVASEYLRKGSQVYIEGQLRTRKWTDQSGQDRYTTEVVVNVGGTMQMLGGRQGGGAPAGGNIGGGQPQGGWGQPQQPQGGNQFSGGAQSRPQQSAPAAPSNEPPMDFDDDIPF
# NS3h_1b(con1) [4] = molecular target: T2, NS3h_1b(con1); assay: fluorescence polarization; remark: listed apart in the source
# NS3h_2a(JFH1) = NS3h_2a(JFH1) (Hepatitis C virus genotype 2a, JFH1, UniProt Q99IB8 1194-1661); assay: fluorescence polarization
# Sequence of NS3h_2a(JFH1) (Q99IB8 1194-1661): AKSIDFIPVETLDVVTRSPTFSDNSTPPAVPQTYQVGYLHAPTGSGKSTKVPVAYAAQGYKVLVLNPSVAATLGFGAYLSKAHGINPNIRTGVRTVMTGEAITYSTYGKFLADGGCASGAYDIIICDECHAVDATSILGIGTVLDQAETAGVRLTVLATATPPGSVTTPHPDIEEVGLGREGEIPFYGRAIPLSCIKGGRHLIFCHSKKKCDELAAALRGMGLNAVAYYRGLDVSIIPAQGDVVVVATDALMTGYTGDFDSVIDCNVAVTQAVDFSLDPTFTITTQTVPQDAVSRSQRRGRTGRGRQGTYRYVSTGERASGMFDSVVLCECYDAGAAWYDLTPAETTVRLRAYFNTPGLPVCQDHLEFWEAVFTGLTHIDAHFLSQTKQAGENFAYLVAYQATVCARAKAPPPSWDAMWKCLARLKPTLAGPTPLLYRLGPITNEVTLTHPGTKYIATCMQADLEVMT
# NS3h_1b(con1) [5] = molecular target: T2, NS3h_1b(con1); assay: fluorescence polarization; remark: listed apart in the source
molecule,measurement,setting,value
O=C1c2c(O)ccc(O)c2C(=O)c2c(NCCNCCO)ccc(NCCNCCO)c21 [Mitoxantrone],inhibition at 100 µM,E. coli SSB,121%
same,NS3h (% I): percent inhibition of NS3h binding to Cy5-dT15,HCV NS3h; 100 µM,125%
same,NS3h (% I): percent inhibition of NS3h binding to Cy5-dT15,"HCV NS3h; listed as mitoxantrone, 100 µM",more than 50%
CS(=O)(=O)Nc1ccc(Cc2noc(-c3ccc4[nH]cc(CCN)c4c3)n2)cc1.O [L 694247],HCV (% I): percent inhibition of HCV replication in cells,[1],<0%
same,SSB (% I): percent inhibition of SSB binding to Cy5-dT15,E. coli SSB,37%
same,NS3h (% I): percent inhibition of NS3h binding to Cy5-dT15,HCV NS3h,3%
CN(C)[C@@H]1C(O)=C(C(=O)NCN2CCCC2)C(=O)[C@@]2(O)C(O)=C3C(=O)c4c(O)cccc4[C@@](C)(O)[C@H]3C[C@@H]12 [Rolitetracycline],HCV (% I): percent inhibition of HCV replication in cells,[1],<0%
same,inhibition at 100 µM,E. coli SSB,45%
same,inhibition at 100 µM,HCV NS3h,-4%
CCCCCCCCCOc1ccc2[nH]cc(CCN)c2c1 [5-Nonyloxy-tryptamine],HCV (% I): percent inhibition of HCV replication in cells,[1],100%
same,inhibition at 100 µM,E. coli SSB,67%
same,inhibition at 100 µM,HCV NS3h,-8%
"O=C(CCn1sc2ccccc2c1=O)Nc1ccccc1 [compound 13, 3-(3-Oxobenzo[d]isothiazol-2(3H)-yl)-N-phenylpropanamide]",decrease in the ability to inhibit HCV helicase (longer linker),HCV NS3h; relative to peptide-linker analogues,10 fold
C=CC1=C(C(=O)O)N2C(=O)[C@@H](NC(=O)C(=NOCC(=O)O)c3csc(N)n3)[C@H]2SC1.O [HMS2052E19],HCV (% I): percent inhibition of HCV replication in cells,[1],<0%
same,SSB binding inhibition relative to NS3h binding inhibition,E. coli SSB,3–4 times
same,SSB (% I): percent inhibition of SSB binding to Cy5-dT15,E. coli SSB,95%
same,NS3h (% I): percent inhibition of NS3h binding to Cy5-dT15,HCV NS3h,28%
"O=c1c2ccc(Br)cc2sn1-c1ccccc1 [compound 3, 6-Bromo-2-phenylbenzo[d]isothiazol-3(2H)-one]",antiviral potency relative to ebsulfur/ebselen (times more potent),[2],~10 times
same,therapeutic index (CC50/EC50),[2],~1
C=CC1=C(C(=O)O)N2C(=O)[C@@H](NC(=O)C(=NO)c3csc(N)n3)[C@H]2SC1 [Spectrum 001824],HCV (% I): percent inhibition of HCV replication in cells,[1],5.8%
same,SSB (% I): percent inhibition of SSB binding to Cy5-dT15,E. coli SSB,96%
same,NS3h (% I): percent inhibition of NS3h binding to Cy5-dT15,HCV NS3h,11%
"O=c1cc(-c2ccccc2)sn1-c1ccccc1 [compound 14, 2,5-Diphenylisothiazol-3(2H)-one]",ability to inhibit HCV helicase binding to DNA (in words),HCV NS3h,complete loss of activity
CC(O)CO.N[C@@H](C(=O)N[C@@H]1C(=O)N2C(C(=O)O)=C(CSc3cn[nH]n3)CS[C@H]12)c1ccc(O)cc1 [Seapuron],HCV (% I): percent inhibition of HCV replication in cells,[1],<0%
same,SSB binding inhibition relative to NS3h binding inhibition,E. coli SSB,3–4 times
same,SSB (% I): percent inhibition of SSB binding to Cy5-dT15,E. coli SSB,56%
same,NS3h (% I): percent inhibition of NS3h binding to Cy5-dT15,HCV NS3h,22%
COc1cccc2c1C(=O)c1c(O)c3c(c(O)c1C2=O)C[C@@](O)(C(=O)CO)C[C@@H]3O[C@H]1C[C@H](N)[C@H](O)[C@H](C)O1 [Doxorubicin Hydrochloride],HCV (% I): percent inhibition of HCV replication in cells,[1],100%
same,inhibition at 100 µM,E. coli SSB,90%
same,inhibition at 100 µM,HCV NS3h,8%
"O=c1c2cc(F)c(F)cc2sn1-c1ccccc1 [compound 2, 5,6-Difluoro-2-phenylbenzo[d]isothiazol-3(2H)-one]",antiviral potency relative to ebsulfur/ebselen (times more potent),[2],~10 times
same,therapeutic index (CC50/EC50),[2],~1
"Cn1c2ccccc2c(=O)n1-c1ccccc1 [compound 15, 1-Methyl-2-phenyl-1H-indazol-3(2H)-one]",ability to inhibit HCV helicase binding to DNA (in words),HCV NS3h,complete loss of activity
Cl.NC1CCN(c2cccc(Cl)n2)CC1 [SR 57227A],HCV (% I): percent inhibition of HCV replication in cells,[1],12%
same,SSB (% I): percent inhibition of SSB binding to Cy5-dT15,E. coli SSB,133%
same,NS3h (% I): percent inhibition of NS3h binding to Cy5-dT15,HCV NS3h,–1%
UUUUUUUUUUUUUUU (ssRNA) [Cy5-rU15],binding result,NS3h_1b(con1) [3],binds
same,binding result,SSB,binds
TTTTTTTTTTTTTTTTTTTT (ssDNA) [Cy5-dT20],binding signal,NS3h_1b(con1) [4],1 Ka relative to NS3h_1b(con1)
same,binding signal,NS3h_2a(JFH1),~2 Ka relative to NS3h_1b(con1)
TTTTTTTTTTTTTTT (ssDNA) [Cy5-dT15],binding result,NS3h_1b(con1) [5],binds
same,binding result,SSB,binds
